Bridge positions count the residues as written; N and C are the ends. Ends that are not written are not given here.
Experiments:
[1] = cited from earlier work
[2] = system: Tg2576 mice; assay: APP processing in brain; type: in vivo, mouse; details: Tg2576, chronic treatment, western blot 6E10, n = 6 per group
How it was run: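 Tg2576 females, 9 months old, given test compound at 200 μg kg−1 i.p. or PBS once daily for 10 weeks; n=6 per group for blots. Brain proteins were fractionated into TBS-soluble, TBS-X and formic acid fractions. Reduced SDS-PAGE and western blot used human APP-specific 6E10. Full-length APP and C99 were quantitated from the TBS-X fraction and sAPP from the TBS-soluble fraction. Mean±s.e.; t-tests.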

[3] = target: recombinant BACE1 (Homo sapiens, UniProt P56817); assay: In vitro BACE1 activity assay; type: biochemical
[4] = system: Dutch APP mice; assay: Serum Aβ after a single injection; type: in vivo, mouse; details: single i.p. 200 μg kg^-1
[5] = system: 5XFAD mice; assay: Serum Aβ after a single injection; type: in vivo, mouse
How it was run: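 Female 5XFAD mice got a single i.p. injection of test compound or PBS. Serum was drawn before and after injection. Aβ1–42 was measured by sandwich ELISA: 21F12 capture, biotinylated N-terminal detection, streptavidin-alkaline phosphatase and a fluorescent substrate. Samples were diluted twofold to fivefold. Lowest detection level was 1.6 pg ml−1, from a standard curve.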

[6] = cited from earlier work; remark: listed apart in the source

Chain of recombinant BACE1 (P56817 46-501, species assumed): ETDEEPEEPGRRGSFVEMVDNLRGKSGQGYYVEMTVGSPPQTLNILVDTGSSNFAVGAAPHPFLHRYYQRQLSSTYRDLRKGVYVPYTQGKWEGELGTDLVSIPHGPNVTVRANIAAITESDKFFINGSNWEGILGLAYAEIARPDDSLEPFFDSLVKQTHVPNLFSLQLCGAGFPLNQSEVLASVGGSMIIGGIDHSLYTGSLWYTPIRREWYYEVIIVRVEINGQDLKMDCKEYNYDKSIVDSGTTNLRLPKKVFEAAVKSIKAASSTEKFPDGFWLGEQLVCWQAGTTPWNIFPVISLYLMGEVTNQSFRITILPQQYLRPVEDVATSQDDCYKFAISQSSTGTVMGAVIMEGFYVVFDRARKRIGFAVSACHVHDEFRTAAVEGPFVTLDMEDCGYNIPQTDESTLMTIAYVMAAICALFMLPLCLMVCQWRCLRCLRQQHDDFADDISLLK

Substance	aggregation (in words) [1]	level of APP fragment C99 in brain versus controls (in words) [2]	ability to inhibit BACE1 activity (in words) ([3]; purified BACE1, same assay as amylin)	change of serum Aβ1-40 and Aβ1-42 after one injection (in words) [4]	change of serum Aβ after i.c.v. versus i.p. injection (in words) ([5]; single i.c.v. 200 μg kg^-1 vs single i.p. 200 μg kg^-1, P=0.03)	change of serum Aβ1-42 and Aβ1-40 after one injection (in words) ([5]; single i.p. 200 μg kg^-1)	dose dependence of serum Aβ1-42 change after challenge (in words) ([5]; single i.p. challenge, Figure 3e)	passage of the blood-brain barrier (in words) [6]	inhibition of BACE1 activity ([3]; purified BACE1, dose-dependent, concentration not given) [%]
Pramlintide (KCNTATCATQRLANFLVHSSNNFGPILPPTNVGSNTY-NH2; disulfide 2-7; chains of the INN, looked up)	does not form aggregates	did not reduce C99 levels	little or no ability to inhibit BACE1 activity	–	–	–	–	–	–
Amylin (KCNTATCATQRLANFLVHSSNNFGAILSSTNVGSNTY; not fully specified (C-terminus, bridges); cysteine pairing not given here; UniProt P10997 34-70, looked up)	–	lower levels of the APP processing fragments C99	–	provoked a surge of Aβ1–40 but not of Aβ1–42 in the blood	much greater surge of Aβ in serum than a peripheral i.p. injection	increased level of Aβ1–42 but not of Aβ1–40 in serum	dose dependent	passes through the blood–brain barrier (BBB) easily	70

— paper PMC4161670 (Molecular Psychiatry, 2014)
